Measurements: article PMC2886590 (Journal of molecular biology, 2010)

What was measured:
[1] = test system: MEIS1 promoter; experiment: ChIP: MLL occupancy at MEIS1; assay type: cell-based; settings: HA-tagged full-length MLL, 293T cells
Summary of the method: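 293T cells were transfected with HA-tagged full-length MLL, wild type or point mutant, for two days. ChIP was then run with the indicated antibodies. Quantitative PCR was done on ChIP-bound and input DNA at the MEIS1 promoter, with a MEIS1 3' genomic region for comparison.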

[2] = test system: histone H3 tail (H3K4me3); assay type: binding; settings: mutant PHD3; pull-down, microarray and NMR
Summary of the method: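 GST-fused MLL PHD3 (residues 1565-1627), wild type or mutant, was expressed in E. coli BL21(DE3) pLysS and purified on glutathione resin. It was incubated with C-terminally biotinylated histone H3 tail peptides (residues 1-21) on streptavidin beads in 50 mM Tris pH 7.5, 150 mM NaCl, 0.05% NP-40. Beads were washed five times, and bound protein was detected by anti-GST western blot. GST-PHD3 without peptide served as control.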

[3] = test system: H3K4me3 peptide; experiment: NMR titration of PHD3 mutants with H3K4me3 peptide; assay type: binding; settings: data not shown; for H3K4me3 binding of mutant (1H,15N HSQC): 0.2 mM 15N-labeled mutant PHD3, H3K4me3 12-mer peptide; for changes in 1H,15N HSQC spectra induced by H3K4me3 peptide: 0.2 mM 15N-labeled mutant PHD3
Summary of the method: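 PHD3 finger (residues 1565-1627, wild type or mutant) was expressed as a GST fusion in E. coli BL21(DE3) pLysS grown in 15NH4Cl minimal medium. It was affinity-purified, GST-cleaved, size-exclusion purified and held in 25 mM d11-Tris pH 6.8, 150 mM KCl, 10 mM deuterated DTT and 7% 2H2O. 12-mer histone tail peptides were added stepwise to 0.2 mM protein, and normalized chemical shift changes were tracked in 1H,15N HSQC spectra.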

[4] = MLL protein levels by western blot; assay type: cell-based; settings: 293T cells, Fig. 3B

Row | Molecule | MEIS1 occupancy [1] | ability to recognize H3K4me3 [2] | H3K4me3 binding of mutant (1H,15N HSQC) [3] | changes in 1H,15N HSQC spectra induced by H3K4me3 peptide [3] | protein stability in vivo [4]
1 | F1568A: MLL PHD3 point mutant (GST-PHD3 in vitro; engineered into full-length MLL in cells) (protein, left off: GST, end not stated, kept) KGNACPLCDKCYDDDDYESKMMQCGKCDRWVHSKCENLSDEMYEILSNLPESVAYTCVNCTER | also occupied the MEIS1 promoter |  |  |  | 
2 | D1592A: MLL PHD3 point mutant, acidic residue replaced with Ala (PHD3 in vitro; full-length MLL in cells) (protein, left off: GST, end not stated, kept) KGNFCPLCDKCYDDDDYESKMMQCGKCARWVHSKCENLSDEMYEILSNLPESVAYTCVNCTER | also occupied the MEIS1 promoter |  |  |  | 
3 | M1585A: "loss-of-function" MLL PHD3 point mutant (PHD3 in vitro; full-length MLL in cells) (protein, left off: GST, end not stated, kept) KGNFCPLCDKCYDDDDYESKAMQCGKCDRWVHSKCENLSDEMYEILSNLPESVAYTCVNCTER | also occupied the MEIS1 promoter | more severely compromised | binding was essentially abolished | small to negligible changes | 
4 | W1594A: "loss-of-structure" MLL PHD3 point mutant (PHD3 in vitro; full-length MLL in cells) (protein, left off: GST, end not stated, kept) KGNFCPLCDKCYDDDDYESKMMQCGKCDRAVHSKCENLSDEMYEILSNLPESVAYTCVNCTER |  | more severely compromised |  |  | reduced stability in vivo
5 | Y1576A: MLL PHD3 finger point mutant, tested in vitro only (protein, left off: GST, end not stated, kept) KGNFCPLCDKCADDDDYESKMMQCGKCDRWVHSKCENLSDEMYEILSNLPESVAYTCVNCTER |  | more severely compromised | binding was essentially abolished | small to negligible changes | 
